Source: ChEMBL document CHEMBL4130403, “Thermoactinoamide A, an Antibiotic Lipophilic Cyclopeptide from the Icelandic Thermophilic Bacterium Thermoactinomyces vulgaris” (2017)
In brackets after ≈: the same amount, converted by molar mass. Activity calls are given as the source filed them. The rule behind the calls is not given here.

How the values were obtained:
Escherichia coli [1] = assay: Antibacterial activity against Escherichia coli ATCC 8739 measured after overnight incubation; format: functional
Outline: (§1)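 Liquid growth inhibition in 96-well microplates. Each strain was precultured overnight in Luria Bertoni at 37 °C with stirring, then diluted to 0.03 OD at 620 nm. 200 μL of this suspension was added to wells holding 2-fold serial dilutions of peptide. Plates were incubated overnight at 34 °C with shaking at 450 rpm and read at 620 nm. MIC, run in triplicate, is the lowest concentration giving complete growth inhibition.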

Klebsiella pneumoniae [2] = assay: Antibacterial activity against Klebsiella pneumoniae ATCC 11296 measured after overnight incubation; format: functional, Klebsiella pneumoniae subsp. ozaenae; outline: as §1
Staphylococcus aureus = assay: Antibacterial activity against Staphylococcus aureus ATCC 6538 measured after overnight incubation; format: functional; outline: as §1
Enterococcus faecalis [3] = assay: Antibacterial activity against Enterococcus faecalis ATCC 29212 measured after overnight incubation; format: functional; outline: as §1
Bacillus cereus [4] = assay: Antibacterial activity against Bacillus cereus ATCC 14579 measured after overnight incubation; format: functional, organism-based
Outline: (§2)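 Broth microdilution (liquid growth inhibition) in 96-well plates. Overnight Luria Bertoni preculture from one colony at 37 °C with stirring, adjusted to OD620 0.03; 200 μL suspension added to 2-fold serial dilutions of peptide. Plates incubated overnight at 34 °C with shaking (450 rpm), read at OD620. MIC = lowest concentration giving complete growth inhibition; triplicate; gentamicin positive control.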

Pseudomonas aeruginosa [5] = assay: Antibacterial activity against Pseudomonas aeruginosa ATCC 13388 measured after overnight incubation; format: functional, organism-based; outline: as §2
Klebsiella pneumoniae [6] = assay: Antibacterial activity against Klebsiella pneumoniae ATCC 11296 up to 140 uM measured after overnight incubation; format: functional, organism-based; settings: Klebsiella pneumoniae subsp. ozaenae; outline: as §1
Enterococcus faecalis [7] = assay: Antibacterial activity against Enterococcus faecalis ATCC 29212 up to 140 uM measured after overnight incubation; format: functional, organism-based; outline: as §1
Bacillus cereus [8] = assay: Antibacterial activity against Bacillus cereus ATCC 14579 up to 140 uM measured after overnight incubation; format: functional, organism-based; outline: as §1
Escherichia coli [9] = assay: Antibacterial activity against Escherichia coli ATCC 8739 up to 140 uM measured after overnight incubation; format: functional, organism-based; outline: as §1
Pseudomonas aeruginosa [10] = assay: Antibacterial activity against Pseudomonas aeruginosa ATCC 13388 up to 140 uM measured after overnight incubation; format: functional, organism-based; outline: as §1

## O=C(N[C@H](CO)[C@H](O)c1ccc([N+](=O)[O-])cc1)C(Cl)Cl [CHLORAMPHENICOL]
Escherichia coli [1]
  MIC: 19.3 µM (≈ 6.24 µg/mL)
Klebsiella pneumoniae [2]
  MIC: 3.17 µM (≈ 1.02 µg/mL)

## CC1(C)S[C@@H]2[C@H](NC(=O)[C@H](N)c3ccccc3)C(=O)N2[C@H]1C(=O)O [AMPICILLIN]
Staphylococcus aureus
  MIC: 0.11 µM (≈ 0.0384 µg/mL)
Enterococcus faecalis [3]
  MIC: 4.59 µM (≈ 1.6 µg/mL)

## GENTAMICIN
Bacillus cereus [4]
  MIC: 17.2 µM
Pseudomonas aeruginosa [5]
  MIC: 10.5 µM

## CC[C@H](C)[C@H]1NC(=O)[C@H](CC(C)C)NC(=O)[C@@H](CC(C)C)NC(=O)[C@H](CC(C)C)NC(=O)[C@H](C(C)C)NC(=O)[C@@H](Cc2ccc(O)cc2)NC1=O
Klebsiella pneumoniae [6]
  Activity: inactive
Staphylococcus aureus
  MIC: 35 µM (≈ 25 µg/mL)
Enterococcus faecalis [7]
  Activity: inactive
Bacillus cereus [8]
  Activity: inactive
Escherichia coli [9]
  Activity: inactive
Pseudomonas aeruginosa [10]
  Activity: inactive
